Results from different studies.
Compare with care: the assays were run in different laboratories.
COQ8A: Atypical kinase COQ8A, mitochondrial (COQ8A, Homo sapiens, UniProt Q8NI60)
PIK3CD: Phosphatidylinositol 4,5-bisphosphate 3-kinase catalytic subunit delta isoform (PIK3CD, Homo sapiens, UniProt O00329)
NTSR1: Neurotensin receptor type 1 (NTSR1, Homo sapiens, UniProt P30989)

C[C@]12C[C@H](O)[C@H]3[C@@H](CCC4=CC(=O)CC[C@@]43C)[C@@H]1CC[C@@H]2C(=O)CO
EC50 (Mineralocorticoid receptor (NR3C2, Homo sapiens, UniProt P08235); reporter gene, agonist, luciferase): 11.3 nM

NC(=O)c1ncc(N2CCCCC2)nc1Nc1ccc(C2CCN(C[C@H]3CCN(c4ccc5c(c4)C(=O)N(C4CCC(=O)NC4=O)C5=O)C3)CC2)cc1 (stereo partly shown)
Kd (Tyrosine-protein kinase BTK (BTK, Homo sapiens, UniProt Q06187, L528W); binding, SPR): 88 nM

Cc1ccc2c(=O)cc(C(=O)Nc3c(C(=O)c4ccc(F)cc4)oc4ccccc34)oc2c1C
IC50 (COQ8A; ligand displacement, TR-FRET): 9680 nM

COc1cc2ncnc(Nc3ccc4c(c3)/C(=C/c3ccccc3)C(=O)N4)c2cc1OC
IC50 (PIK3CD; enzyme activity, inhibitor, ADP detection): 700 nM

CCCn1nc(C)c(-c2cc(C(=O)N3CCc4nc5cc(-c6ccccc6)[nH]n5c(=O)c4C3)[nH]n2)c1C
IC50 (COQ8A; ligand displacement, TR-FRET): 1720 nM

COc1ccccc1C1CCN(c2nc(C3(C(F)(F)F)CCCC3)nc3ccc(N(C)CCO)cc23)CC1
EC50 (NTSR1; β-arrestin recruitment, agonist): 18000 nM

CC1(C)CCC(CN2CCN(c3ccc(C(=O)NS(=O)(=O)c4ccc(NCC5CCOCC5)c([N+](=O)[O-])c4)c(Oc4cnc5[nH]ccc5c4)c3)CC2)=C(c2ccc(Cl)cc2)C1
IC50 (COQ8A; ligand displacement, TR-FRET): 6110 nM

Cc1nc(Nc2ccc3c(c2)C(C)(C)C(=O)N3C)c2ccccc2n1
IC50 (PIK3CD; enzyme activity, inhibitor, ADP detection): 719 nM

C=C[C@@]1(C)CC(=O)[C@]2(O)[C@@]3(C)[C@@H](O)CCC(C)(C)[C@@H]3[C@H](O)[C@H](OC(C)=O)[C@@]2(C)O1
EC50 (Adenylate cyclase type 5 (ADCY5, Homo sapiens, UniProt O95622); cAMP, agonist, TR-FRET): 10000 nM

CC(C)(C)OC(=O)N1CCN(Cc2ccn(Cc3ccc(Cl)cc3)c(=O)c2O)CC1
IC50 (Lysine-specific demethylase 4E (KDM4E, Homo sapiens, UniProt B2RXH2); enzyme activity, inhibitor, AlphaScreen): 6180 nM

CCc1ccc(NC(=O)CSc2nc(-c3cccc(OC)c3)nc3c2Cc2c(CO)cnc(C)c2O3)cc1
IC50 (COQ8A; ligand displacement, TR-FRET): 2170 nM

Nc1ncnc2c1ncn2[C@@H]1O[C@H](COP(=O)(O)OP(=O)(O)OP(=O)(O)O)[C@@H](O)[C@H]1O
EC50 (P2X purinoceptor 3 (P2rx3, Rattus norvegicus, UniProt P49654); ion current, agonist, patch clamp): 271 nM

CC(C)Oc1ccc(S(=O)(=O)c2ccc(Oc3cc(OCC(N)=O)c(C(=O)C(Cl)Cl)cc3[N+](=O)[O-])cc2)cc1
IC50 ([Pyruvate dehydrogenase (acetyl-transferring)] kinase isozyme 1, mitochondrial (PDK1, Homo sapiens, UniProt Q15118); enzyme activity, inhibitor, ATP luminescence): 140 nM

Cc1nc(Nc2ccc3c(c2)CC(=O)N3)c2ccccc2n1
IC50 (PIK3CD; enzyme activity, inhibitor, ADP detection): 397 nM

Cc1ccc(Nc2nc3nonc3nc2Nc2cccc(C(F)(F)F)c2)cc1Cl
IC50 (COQ8A; ligand displacement, TR-FRET): 970 nM

COc1cc2ncnc(Nc3ccc4c(c3)/C(=C/c3cccc(Cl)c3)C(=O)N4C)c2cc1OC
IC50 (PIK3CD; enzyme activity, inhibitor, ADP detection): 628 nM

COc1ccccc1C1CCN(c2nc(C3(F)CC3)nc3ccc(N(C)CCN4CCOCC4)cc23)CC1
EC50 (NTSR1; β-arrestin recruitment, agonist): 7460 nM

COc1cc2ncnc(Nc3ccc4c(c3)/C(=C/c3ccccc3)C(=O)N4C)c2cc1OC
IC50 (PIK3CD; enzyme activity, inhibitor, ADP detection): 277 nM

COc1cc(/C=C/C(=O)O)ccc1O
Kd (Sarcoplasmic/endoplasmic reticulum calcium ATPase 1 (ATP2A1, Oryctolagus cuniculus, UniProt P04191); binding, fluorescence; pH 7.2): 86000 nM
